According to paper PMC3880198 (Melanoma research, 2012):
Like-named read-outs stand apart in the source and are kept apart here. Marks after values point to notes of the source that are not given here.

What was measured:
advanced melanoma [1] = conditions: five of 32 treated patients with advanced melanoma; cited from earlier work
[2] = test system: melanoma and endothelial cells; conditions: combination of cilengitide and temozolomide, in vitro; cited from earlier work
[3] = test system: recurrent glioblastoma multiforme (GBM); conditions: 81 patients with GBM; cited from earlier work
[4] = test system: recurrent malignant glioma; conditions: at 360 mg/m^2 and 2,400 mg/m^2; cited from earlier work
glioblastoma = conditions: in combination with temozolomide and radiation therapy; cited from earlier work
melanoma = conditions: combination of cilengitide and temozolomide, in vivo; cited from earlier work
[5] = cited from earlier work
[6] = test system: patients with metastatic melanoma; experiment: Toxicity evaluation; conditions: both doses (500 mg and 2,000 mg i.v. twice weekly)
integrin αvβ3 [7] = experiment: Tumoral αvβ3 expression by IHC staining; type: in vivo, human
Outline: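 Core-needle or skin punch tumor biopsies 5-7 days pre-treatment and cycle 1 day 8, within 6 h post-infusion. IHC with anti-αvβ3 LM 609; consensus grading by two pathologists on % positive cells (0 none; +1 1-10%; +2 11-25%; +3 26-75%; +4 >75%). Paired t-test, pre vs post.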

[8] = cited from earlier work; remark: listed apart in the source
integrin αvβ3 [9] = conditions: inhibits binding of the integrin to vitronectin; cited from earlier work
[10] = test system: bFGF- and VEGF-mediated angiogenesis; conditions: chorioallantoic membrane model; ref Cilengitide, Investigators Brochure; cited from earlier work
metastatic melanoma [11] = type: in vivo, human; conditions: for Median PFS in weeks (95% CI) / PFS rate at 8 weeks (95% CI): Kaplan-Meier estimate; for Best tumor response: PR / Best tumor response: SD / Best tumor response: CR: RECIST
clinical = experiment: clinical; parameters: species or system human; conditions: in vivo; for Mean cilengitide concentration / level at 2 h / level at 4 h / level at 24 h: human, iv; for level at 2 h / level at 4 h / level at 24 h: Mean cilengitide concentration
advanced melanoma [12] = conditions: cited from earlier work
metastatic melanoma [13] = conditions: cited from earlier work
[14] = among eight patients with matching samples and detectable αvβ3 at baseline

CNC(=O)c1ccccc1Sc1ccc2c(/C=C/c3ccccn3)n[nH]c2c1 [axitinib]
Objective clinical response (advanced melanoma [1]): 16%

CC(C)[C@H]1C(=O)N[C@@H](CCCNC(=N)N)C(=O)NCC(=O)N[C@@H](CC(=O)O)C(=O)N[C@H](Cc2ccccc2)C(=O)N1C [cilengitide, Cilengitide]
Antiproliferative effects of the combination [2]: synergistic antiproliferative effects | Median OS duration [3]: 9.9 months | Response in patients with recurrent malignant glioma [4]: Complete responses were reported | 6-month PFS rate (glioblastoma): 69% | 12-month PFS rate (glioblastoma): 33% | Median PFS (glioblastoma): 8.0 months | Tumor reduction (melanoma): more effective tumor reduction compared with temozolomide alone | Half-life [5]: less than 5 hours | Half-life ([5]; doses of 120-1,200 mg/m^2, phase I trials): 2.3 to 4.0 h | Maximum-tolerated dose ([5]; phase I trials): has not been established | Tolerability [6]: well tolerated | Patients in whom αvβ3 expression decreased (integrin αvβ3 [7]; [14]): five | Patients in whom αvβ3 expression increased (integrin αvβ3 [7]; [14]): none | Overall tumoral αvβ3 expression with cilengitide treatment (integrin αvβ3 [7]; baseline vs day 8, 17 matching samples, paired t-test P=0.05): decreased | Concentration noted to be active in preclinical studies (biologically active level) [8]: 11-13 μg/mL | Binding to integrin αvβ3 (nanomolar range) (integrin αvβ3 [9]): ~ 2 nM | Cytokine-induced bFGF- and VEGF-mediated angiogenesis [10]: blocked | Response rate (CR+PR) (metastatic melanoma [11]; 500-mg dose (n=14)): 0% | Median PFS in weeks (95% CI) (metastatic melanoma [11]; 500-mg dose (n=14)): 8.0 weeks | PFS rate at 8 weeks (95% CI) (metastatic melanoma [11]; 500-mg dose (n=14)): 14% (4-52%) | Best tumor response: PR (metastatic melanoma [11]; 500-mg dose (n=14)): 0 | Best tumor response: SD (metastatic melanoma [11]; 500-mg dose (n=14)): 2(14%) | Best tumor response: CR (metastatic melanoma [11]; 500-mg dose i.v. twice weekly (n=14)): 0 | Response rate (CR+PR) (metastatic melanoma [11]; 2,000-mg dose (n=12)): 8% | Median PFS in weeks (95% CI) (metastatic melanoma [11]; 2,000-mg dose (n=12)): 7.9 weeks | Best tumor response: SD (metastatic melanoma [11]; 2,000-mg dose (n=12)): 0 | Best tumor response: PR (metastatic melanoma [11]; 2,000-mg dose (n=12), patient initially progressed after 4 weeks): 1 (8%) ^† | Best tumor response: CR (metastatic melanoma [11]; 2,000-mg dose i.v. twice weekly (n=12)): 0 | Response rate (CR+PR) (metastatic melanoma [11]; Overall patients (n=26)): 4% | Median PFS in weeks (95% CI) (metastatic melanoma [11]; Overall patients (n=26)): 8.0 (7.9-8.1) weeks | PFS rate at 8 weeks (95% CI) (metastatic melanoma [11]; Overall patients (n=26)): 12% (4-33%) | Best tumor response: CR (metastatic melanoma [11]; Overall patients (n=26)): 0 | Best tumor response: PR (metastatic melanoma [11]; Overall patients (n=26)): 1 (4%) ^† | Best tumor response: SD (metastatic melanoma [11]; Overall patients (n=26)): 2(8%) | Clinical efficacy as single agent (metastatic melanoma [11]; dose up to 2,000 mg twice weekly, metastatic melanoma): minimal clinical efficacy | Patients free of disease progression per RECIST at 8 weeks (metastatic melanoma [11]; of 26 treated patients): three | Increase in the sum of the largest diameters of five target lesions after one treatment cycle (metastatic melanoma [11]; single patient, 2,000 mg, later partial response): 28% | Mean cilengitide concentration (clinical; 500 mg, 2 h): 17.6 µg/mL | Mean cilengitide concentration (clinical; 500 mg, 4 h): 8.75 µg/mL | level at 2 h (clinical; 500 mg): 18200 ng/mL | level at 4 h (clinical; 500 mg): 8250 ng/mL | level at 24 h (clinical; 500 mg): 40 ng/mL | Mean cilengitide concentration (clinical; 2000 mg, 2 h): 65.8 µg/mL | Mean cilengitide concentration (clinical; 2000 mg, 4 h): 30.5 µg/mL | Mean cilengitide concentration (clinical; 2000 mg, 24 h): 0.58 µg/mL | level at 2 h (clinical; 2000 mg): 73200 ng/mL | level at 4 h (clinical; 2000 mg): 35900 ng/mL | level at 24 h (clinical; 2000 mg): 710 ng/mL | Accumulation after repeated biweekly doses (clinical): No accumulation was observed | Increases in plasma concentrations at the given time points with dose (clinical): dose proportional

CN(C)/N=N/c1[nH]cnc1C(N)=O [dacarbazine]
Estimated PFS rate at 8 weeks (advanced melanoma [12]): approximately 40%

B1: etaracizumab (antibody, chains of the INN, looked up, V domains shown)
VH: QVQLVESGGGVVQPGRSLRLSCAASGFTFSSYDMSWVRQAPGKGLEWVAKVSSGGGSTYYLDTVQGRFTISRDNSKNTLYLQMNSLRAEDTAVYYCARHLHGSFASWGQGTTVTVSS
VL: EIVLTQSPATLSLSPGERATLSCQASQSISNFLHWYQQRPGQAPRLLIRYRSQSISGIPARFSGSGSGTDFTLTISSLEPEDFAVYYCQQSGSWPLTFGGGTKVEIK
Patients with a clinical response (metastatic melanoma [13]; combination arm with dacarbazine): 12.7% | Patients with a clinical response (metastatic melanoma [13]; etaracizumab alone, 57 patients): none
